The results in this text go back to ChEMBL document CHEMBL1124565, “Synthesis and receptor affinities of some conformationally restricted analogues of the dopamine D1 selective ligand (5R)-8-chloro-2,3,4,5-tetrahydro-3-methyl-5-phenyl- 1H-3-benzazepin-7-ol” (J Med Chem, 1989).

Assay [1] addresses T1, D(2) dopamine receptor (Rattus norvegicus, UniProt P61169). The experiment in a line: Displacement of [3H]spiperone from rat striatal homogenate dopamine receptor D2. An outline of the steps: (§1)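 Striatum from male Sprague-Dawley rats (150-250 g), homogenized in ice-cold 50 mM Tris-HCl pH 7.4, centrifuged 20000g 10 min twice, resuspended in Tris buffer with 120 mM NaCl, 5 mM CaCl2, 1 mM MgCl2. Competition against [3H]spiperone (final approximately 0.3 nM), triplicate tubes, 37 °C 20 min, vacuum filtration over GF/B with ice-cold buffer rinses, scintillation counting.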

In assay [2] the target is T2, D(1A) dopamine receptor (Rattus norvegicus, UniProt P18901). The experiment in a line: Inhibition of [3H]SCH-23390 binding to rat striatal homogenate dopamine receptor D1. An outline of the steps:
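Pooled striatal membranes from male Sprague-Dawley rats (150-250 g), washed twice by homogenization/centrifugation (20000g, 10 min) in 50 mM Tris-HCl pH 7.4, final buffer adding 120 mM NaCl, 5 mM CaCl2, 1 mM MgCl2. Test agents at various concentrations compete with [3H]SCH 23390; triplicate, 37 °C for 20 min, rapid GF/B filtration, liquid scintillation counting.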

Assay [3] addresses T2, D(1A) dopamine receptor. The experiment in a line: In vitro affinity of compound towards dopamine (D1) receptor was determined by measuring their ability to displace [3H]SCH-23,390 from rat striatal homogenates.
Assay [4] concerns the target T1, D(2) dopamine receptor. The experiment in a line: In vitro affinity of compound towards Dopamine receptor D2 was determined by measuring their ability to displace [3H]spiperone from rat striatal homogenates. An outline of the steps: as §1

T1 sequence (P61169 whole entry): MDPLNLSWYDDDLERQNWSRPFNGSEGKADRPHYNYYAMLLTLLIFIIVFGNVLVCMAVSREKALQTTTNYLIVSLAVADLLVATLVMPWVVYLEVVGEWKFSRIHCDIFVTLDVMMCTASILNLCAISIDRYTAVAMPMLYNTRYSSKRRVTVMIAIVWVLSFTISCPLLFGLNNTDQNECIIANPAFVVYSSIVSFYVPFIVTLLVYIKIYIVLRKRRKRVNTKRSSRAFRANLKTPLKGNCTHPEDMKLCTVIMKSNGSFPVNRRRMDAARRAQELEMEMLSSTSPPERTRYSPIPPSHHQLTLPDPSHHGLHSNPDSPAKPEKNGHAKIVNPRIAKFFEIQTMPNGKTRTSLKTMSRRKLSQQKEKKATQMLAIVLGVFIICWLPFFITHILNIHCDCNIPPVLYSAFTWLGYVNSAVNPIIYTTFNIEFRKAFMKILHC
T2 sequence (P18901 whole entry): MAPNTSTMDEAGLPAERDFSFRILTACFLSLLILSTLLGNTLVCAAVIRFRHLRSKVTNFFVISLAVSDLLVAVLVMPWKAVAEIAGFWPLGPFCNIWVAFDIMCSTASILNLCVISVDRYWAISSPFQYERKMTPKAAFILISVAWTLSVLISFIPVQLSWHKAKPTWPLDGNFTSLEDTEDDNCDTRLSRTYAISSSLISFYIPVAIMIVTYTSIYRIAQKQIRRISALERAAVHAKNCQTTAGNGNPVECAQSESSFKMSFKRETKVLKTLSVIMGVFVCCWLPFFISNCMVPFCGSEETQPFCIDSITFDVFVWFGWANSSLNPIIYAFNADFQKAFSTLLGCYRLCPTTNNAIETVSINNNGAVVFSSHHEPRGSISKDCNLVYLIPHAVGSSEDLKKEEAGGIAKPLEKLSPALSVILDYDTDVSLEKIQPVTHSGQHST

As for `COc1cc2c(cc1O)CCN(C)[C@H]1CCc3ccccc3[C@H]21`, the figures for the Ki at D(2) dopamine receptor [1] and on D(1A) dopamine receptor [2] were 6400 nM and 1660 nM, respectively.

Regarding `CN1CCc2cc(Cl)c(O)cc2[C@H]2c3ccccc3CC[C@@H]21` [ECOPIPAM], affinity on D(1A) dopamine receptor [2] was put at a Ki of 1.9 nM.

Turning to `CN1CCc2cc(Cl)c(O)cc2[C@@H]2c3ccccc3CC[C@@H]21` (relative stereo), the affinity on D(1A) dopamine receptor [2] corresponds to a Ki of 474 nM.

In the case of `CN1CCc2cc(Cl)c(O)cc2[C@H]2c3ccccc3CC[C@H]21`, at D(1A) dopamine receptor [2], the Ki (as a rule, the equilibrium dissociation constant of an inhibitor or competing ligand from its target) is 898 nM.

Consider `CN1CCc2cc(O)c(O)cc2[C@@H]2c3ccccc3CC[C@@H]21`, for which the Ki on D(1A) dopamine receptor [3] is 1730 nM; at D(2) dopamine receptor [4], more than 100000 nM.

For `COc1cc2c(cc1O)[C@@H]1c3ccccc3CC[C@@H]1N(C)CC2`, the Ki is more than 100000 nM on D(2) dopamine receptor [1] and 4200 nM on D(1A) dopamine receptor [2].

As to `CN1CCc2cc(Cl)c(O)cc2[C@@H]2c3ccccc3CC[C@@H]21`, the Ki at D(1A) dopamine receptor [2] was determined as 513 nM.

Consider `COc1cc2c(cc1O)CCN(C)[C@H]1CCc3ccccc3[C@@H]21`, for which the Ki is more than 100000 nM on D(2) dopamine receptor [1] and 24400 nM at D(1A) dopamine receptor [2].

Turning to `CN1CCc2cc(Cl)c(O)cc2[C@@H]2c3ccccc3CC[C@H]21`, affinity on D(1A) dopamine receptor [2] was put at a Ki of 531 nM.

With `CN1CCc2cc(Cl)c(O)cc2C2c3ccccc3CCC21` (trans isomer), the Ki at D(1A) dopamine receptor [2] was found to be 3.3 nM.

Regarding `CN1CCc2cc(O)c(O)cc2[C@H]2c3ccccc3CC[C@@H]21`, the results for the Ki at D(1A) dopamine receptor [3] and at D(2) dopamine receptor [4] were 68 nM and 2410 nM, respectively.

For `CN1CCc2ccc(O)cc2[C@H]2c3ccccc3CC[C@@H]21`, the Ki at D(2) dopamine receptor [1] was 7870 nM; on D(1A) dopamine receptor [2], 72.6 nM.

Turning to `COc1cc2c(cc1O)[C@H]1c3ccccc3CC[C@@H]1N(C)CC2`, the results for the Ki on D(2) dopamine receptor [1] and at D(1A) dopamine receptor [2] were 2480 nM and 23.6 nM, respectively.

In the case of `Cc1cc2c(cc1O)[C@H]1c3ccccc3CC[C@@H]1N(C)CC2`, the Ki at D(2) dopamine receptor [1] was determined as 1510 nM; on D(1A) dopamine receptor [2] it was 7.1 nM.
